In ChEMBL document CHEMBL1157506, “Synthesis and pharmacological characterization of chiral pyrrolidinylfuran derivatives: the discovery of new functionally selective muscarinic agonists” (J Med Chem, 2008):

Legend:
[1] = Antagonist activity at muscarinic M1/M4 receptor in guinea pig lung assessed as effect on tissue contraction; assay type: functional, Cavia porcellus
[2] = Antagonist activity at muscarinic M3 receptor in guinea pig ileum assessed as effect on tissue tension changes; assay type: functional, Cavia porcellus
Outline: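 Guinea pig ileum with isotonic recording of tension changes and 30 min equilibration. Dose-response curves to arecaidine propargyl ester taken at 30 min intervals; the first is discarded and the second serves as control. Responses are expressed as % of the maximal control-curve response, with parallel tissues given only the reference agonist to check sensitivity.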

[3] = biological target: T1, Muscarinic acetylcholine receptor M1 (Homo sapiens, UniProt P11229); test: Displacement of [3H]NMS from human muscarinic M1 receptor expressed in CHO cells by liquid scintillation counter; assay type: cell-based
T1 sequence (P11229 whole entry): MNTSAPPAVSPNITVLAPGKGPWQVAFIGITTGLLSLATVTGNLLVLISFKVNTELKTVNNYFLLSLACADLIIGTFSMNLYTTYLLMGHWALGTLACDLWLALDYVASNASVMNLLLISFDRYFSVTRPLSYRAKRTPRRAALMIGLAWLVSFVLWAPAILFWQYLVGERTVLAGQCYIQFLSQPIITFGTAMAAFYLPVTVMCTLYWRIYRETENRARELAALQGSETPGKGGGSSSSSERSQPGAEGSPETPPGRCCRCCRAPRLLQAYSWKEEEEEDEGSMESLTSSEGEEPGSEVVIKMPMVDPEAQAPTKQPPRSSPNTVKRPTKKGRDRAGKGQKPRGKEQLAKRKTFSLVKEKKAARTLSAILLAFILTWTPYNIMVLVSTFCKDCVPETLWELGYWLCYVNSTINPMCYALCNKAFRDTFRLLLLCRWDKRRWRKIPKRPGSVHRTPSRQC

[4] = biological target: T2, Muscarinic acetylcholine receptor M2 (Homo sapiens, UniProt P08172); test: Displacement of [3H]NMS from human muscarinic M2 receptor expressed in CHO cells by liquid scintillation counter; assay type: cell-based
T2 sequence (P08172 whole entry): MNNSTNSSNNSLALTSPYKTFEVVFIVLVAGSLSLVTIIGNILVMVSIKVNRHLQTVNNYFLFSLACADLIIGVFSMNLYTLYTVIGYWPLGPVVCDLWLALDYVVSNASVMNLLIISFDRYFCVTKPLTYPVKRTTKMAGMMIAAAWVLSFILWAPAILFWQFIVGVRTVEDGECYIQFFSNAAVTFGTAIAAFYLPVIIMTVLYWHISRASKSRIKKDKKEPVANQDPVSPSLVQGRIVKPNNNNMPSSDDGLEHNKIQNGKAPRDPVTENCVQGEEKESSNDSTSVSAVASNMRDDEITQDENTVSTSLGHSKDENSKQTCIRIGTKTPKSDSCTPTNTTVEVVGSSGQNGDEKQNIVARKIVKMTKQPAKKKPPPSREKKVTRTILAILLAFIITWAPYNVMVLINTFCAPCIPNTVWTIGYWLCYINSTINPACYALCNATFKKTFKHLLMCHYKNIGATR
Outline: (§1)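 Membrane protein was 70 µg/mL for hm2, 50 µg/mL for hm4 and 25 µg/mL for hm5. Incubation was 120 min at room temperature in 25 mM sodium phosphate with 5 mM MgCl2, pH 7.4. GF/C filtration and scintillation counting followed; duplicates.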

[5] = biological target: Muscarinic acetylcholine receptor M3 (Homo sapiens, UniProt P20309); test: Displacement of [3H]NMS from human muscarinic M3 receptor expressed in CHO cells by liquid scintillation counter; assay type: cell-based
Muscarinic acetylcholine receptor M3, sequence (P20309 whole entry): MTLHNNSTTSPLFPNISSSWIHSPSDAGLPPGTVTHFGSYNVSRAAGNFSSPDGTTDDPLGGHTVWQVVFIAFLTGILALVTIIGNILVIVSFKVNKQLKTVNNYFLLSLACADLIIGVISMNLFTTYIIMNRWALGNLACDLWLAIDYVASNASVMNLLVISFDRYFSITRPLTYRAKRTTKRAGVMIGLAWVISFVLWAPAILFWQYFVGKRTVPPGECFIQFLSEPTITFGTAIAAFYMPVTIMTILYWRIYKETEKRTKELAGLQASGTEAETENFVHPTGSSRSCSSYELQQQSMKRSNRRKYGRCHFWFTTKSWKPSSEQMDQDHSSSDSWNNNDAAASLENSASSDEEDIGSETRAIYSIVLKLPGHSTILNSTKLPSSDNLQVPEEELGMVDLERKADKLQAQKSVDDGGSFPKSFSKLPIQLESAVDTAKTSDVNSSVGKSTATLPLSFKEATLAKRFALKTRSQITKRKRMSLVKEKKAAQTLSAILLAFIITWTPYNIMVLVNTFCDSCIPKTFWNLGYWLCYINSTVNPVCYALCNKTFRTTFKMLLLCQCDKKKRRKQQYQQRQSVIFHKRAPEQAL

[6] = biological target: T3, Muscarinic acetylcholine receptor M4 (Homo sapiens, UniProt P08173); test: Displacement of [3H]NMS from human muscarinic M4 receptor expressed in CHO cells by liquid scintillation counter; assay type: cell-based; outline: as §1
T3 sequence (P08173 whole entry): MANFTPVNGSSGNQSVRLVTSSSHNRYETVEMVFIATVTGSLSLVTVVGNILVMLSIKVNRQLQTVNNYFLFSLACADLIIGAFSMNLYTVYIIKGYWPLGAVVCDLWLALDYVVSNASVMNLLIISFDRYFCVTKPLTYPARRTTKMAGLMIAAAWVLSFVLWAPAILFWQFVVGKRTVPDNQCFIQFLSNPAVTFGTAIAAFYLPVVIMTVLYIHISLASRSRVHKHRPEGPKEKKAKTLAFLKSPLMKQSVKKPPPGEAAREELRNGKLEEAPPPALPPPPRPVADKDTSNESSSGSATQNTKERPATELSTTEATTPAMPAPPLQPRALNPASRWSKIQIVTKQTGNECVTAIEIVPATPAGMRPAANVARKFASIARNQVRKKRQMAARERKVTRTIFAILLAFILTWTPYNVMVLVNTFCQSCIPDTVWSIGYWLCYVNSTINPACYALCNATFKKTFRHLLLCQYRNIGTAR

[7] = biological target: T4, Muscarinic acetylcholine receptor M5 (Homo sapiens, UniProt P08912); test: Displacement of [3H]NMS from human muscarinic M5 receptor expressed in CHO cells by liquid scintillation counter; assay type: cell-based; outline: as §1
T4 sequence (P08912 whole entry): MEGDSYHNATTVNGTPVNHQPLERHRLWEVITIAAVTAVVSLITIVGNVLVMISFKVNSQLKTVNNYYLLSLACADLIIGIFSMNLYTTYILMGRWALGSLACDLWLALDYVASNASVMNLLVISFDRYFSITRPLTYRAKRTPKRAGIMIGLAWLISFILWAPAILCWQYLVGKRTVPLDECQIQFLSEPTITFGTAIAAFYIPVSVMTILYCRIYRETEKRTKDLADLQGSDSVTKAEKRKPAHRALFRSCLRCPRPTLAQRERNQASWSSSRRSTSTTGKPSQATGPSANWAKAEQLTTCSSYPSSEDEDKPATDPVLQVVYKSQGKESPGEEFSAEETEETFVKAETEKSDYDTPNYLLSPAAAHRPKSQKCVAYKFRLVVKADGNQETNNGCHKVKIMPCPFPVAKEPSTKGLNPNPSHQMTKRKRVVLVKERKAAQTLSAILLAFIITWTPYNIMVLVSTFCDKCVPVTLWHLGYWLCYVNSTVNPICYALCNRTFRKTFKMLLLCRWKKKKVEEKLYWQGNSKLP

[8] = Antagonist activity at muscarinic M1/M4 receptor in New Zealanda white rabbit vas deferens assessed as effect on isometric tissue contraction; assay type: functional, Oryctolagus cuniculus
Outline: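 Rabbit vas deferens bathed at 30 °C with 10^-6 M yohimbine and 10^-8 M tripitramine to block α2-adrenoceptors and M2 receptors. Electrically stimulated with square-wave pulses (0.1 ms, 2 Hz, 10-15 V) and equilibrated 1 h. Isometric contractions recorded during a cumulative dose-response curve to McN-A-343. Responses are expressed as % of maximal control-curve response, with parallel reference-agonist-only tissues run.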

Cavia porcellus [9] = species on record: Cavia porcellus; test: Intrinsic activity at muscarinic M2 receptor in guinea pig atrium assessed as effect on inotropic activity relative to control; assay type: tissue-based; conditions: Cardiac atrium
Outline: (§2)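 Left atria in PSS at 30 °C, paced via platinum electrodes (1 ms, 1 Hz, 5-10 V). Inotropic force recorded isometrically after 2 h equilibration. A cumulative APE reference curve was obtained, then cumulative agonist curves. Responses are expressed as % of the control maximal response.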

[10] = Agonist activity at muscarinic M2 receptor in guinea pig atrium assessed as effect on inotropic activity; assay type: functional, Cavia porcellus, Cardiac atrium; outline: as §2
Cavia porcellus [11] = species on record: Cavia porcellus; test: Intrinsic activity at muscarinic M1/M4 receptor in guinea pig lung assessed as effect on tissue contraction relative to control
[12] = Agonist activity at muscarinic M1/M4 receptor in guinea pig lung assessed as effect on tissue contraction; assay type: functional, Cavia porcellus
Oryctolagus cuniculus = species on record: Oryctolagus cuniculus; test: Intrinsic activity at muscarinic M1/M4 receptor in New Zealanda white rabbit vas deferens assessed as effect on isometric tissue contraction relative to control; assay type: tissue-based
Outline: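 Vas deferens in solution with 10^-6 M yohimbine and 10^-8 M tripitramine at 30 °C, field-stimulated (0.1 ms, 2 Hz, 10-15 V). Contractions recorded isometrically after 1 h equilibration. A cumulative McN-A-343 reference curve was built, then cumulative curves to the test agonist. Responses are expressed as % of the control curve's maximum. Parallel reference-only tissues served as sensitivity checks.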

Cavia porcellus [13] = species on record: Cavia porcellus; test: Intrinsic activity at muscarinic M3 receptor in guinea pig ileum assessed as effect on tissue tension changes relative to control; assay type: tissue-based
Outline: (§3)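 Ileum tension changes recorded isotonically after 30 min equilibration. APE curves were run at 30 min intervals; the first was discarded and the second was taken as control. Cumulative agonist curves followed, with responses expressed as % of the control maximum. Parallel reference-only tissues served as sensitivity checks.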

[14] = Agonist activity at muscarinic M3 receptor in guinea pig ileum assessed as effect on tissue tension changes; assay type: functional, Cavia porcellus; outline: as §3

SMILES	pKb [1]	pKb [2]	Ki [3] [µM]	Ki [4] [µM]	Ki [5] [µM]	Ki [6] [µM]	Ki [7] [µM]	pKb [8]	Intrinsic activity (Cavia porcellus [9])	pD2 [10]	Intrinsic activity (Cavia porcellus [11])	pD2 [12]	Intrinsic activity (Oryctolagus cuniculus)	Intrinsic activity (Cavia porcellus [13])	pD2 [14]
Cc1ccc([C@@H]2CCC[N+]2(C)C)o1.[I-]	5.96	7.82	5.62	1.66	2.69	5.13	3.63	5.9	0.42	7.49					
Cc1ccc([C@@H]2CCCN2C)o1	<5	<5	36.3	15.8	33.1	47.9	39.8	<5	0.47	6.6					
CN1CCCC1c1ccco1 (racemic)			33.1	41.7	44.7	69.2	44.7		0.4	7.25	0.25	6.87	0.22	0.35	5.7
Cc1ccc(C2CCCN2C)o1 (racemic)	<5	<5	26.9	14.5	22.9	24.5	21.9		0.37	6.31					
